# Assay results from ChEMBL document CHEMBL1165950, “Design and synthesis of new potent anticancer pyrazoles with high FLT3 kinase inhibitory selectivity” (Bioorg Med Chem, 2010).
# What was measured:
# Type in all cases: functional
# [1] = test system: IGROV-1; assay: Growth inhibition of human IGROV1 cells after 48 hrs by sulforhodamine B assay; settings: IGROV-1, 48 h; for CC50: read-out: LC50 (the source's name)
# In short: (§1)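 NCI 60-cell screen, five-dose mode. Cells grown in RPMI 1640 with 5% FBS and 2 mM L-glutamine and plated at 5000-40,000 cells/well according to doubling time. After 24 h preincubation, a Tz plate was TCA-fixed. Five concentrations (10-fold or 1/2 log dilutions) were applied for 48 h at 37 °C. SRB staining read at 515 nm. IC50 taken from [(Ti-Tz)/(C-Tz)]×100 = 50.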
# [2] = test system: ACHN; assay: Growth inhibition of human ACHN cells after 48 hrs by sulforhodamine B assay
# In short: (§2)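 NCI five-dose SRB assay in RPMI 1640 with 5% FBS and 2 mM L-glutamine. Cells were preincubated 24 h, then exposed 48 h at 37 °C to five concentrations (10-fold or half-log serial dilutions from DMSO stocks). TCA fixation, SRB staining, and absorbance at 515 nm followed. IC50 was taken where [(Ti−Tz)/(C−Tz)]×100 = 50, with Tz as time-zero cell density.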
# [3] = test system: NCI-H23; assay: Growth inhibition of human NCI-H23 cells after 48 hrs by sulforhodamine B assay; settings: NCI-H23, 48 h; for CC50: read-out: LC50 (the source's name); in short: as §1
# [4] = test system: CCRF-CEM; assay: Cytotoxicity against human CCRF-CEM cells assessed as cell growth at 10 uM after 48 hrs by sulforhodamine B assay; settings: read-out: Activity
# In short: (§3)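 NCI-60 five-dose screen. Cells were grown in RPMI 1640 with 5% FBS and 2 mM L-glutamine, plated at 5000–40,000 cells/well and preincubated for 24 h. Time-zero plates were TCA-fixed. DMSO-solubilized drug was added at five concentrations (10-fold or ½-log serial dilutions) for 48 h at 37 °C, 5% CO2. Cells were TCA-fixed, stained with 0.4% SRB and read at 515 nm. Percent growth used time-zero, control and test absorbances.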
# [5] = Cytotoxicity against human Hs 578T cells assessed as cell growth at 1 uM after 48 hrs by sulforhodamine B assay; settings: read-out: Activity
# [6] = test system: UACC-257; assay: Cytotoxicity against human UACC257 cells assessed as cell growth at 1 uM after 48 hrs by sulforhodamine B assay; settings: UACC-257, 48 h, read-out: Activity
# [7] = test system: OVCAR-8; assay: Cytotoxicity against human OVCAR8 cells assessed as cell growth at 10 uM; settings: read-out: Activity
# In short: (§4)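 NCI-60 screen: cells grown in RPMI 1640 with 5% FBS and 2 mM L-glutamine, plated at 5000–40,000 cells/well according to doubling time, and preincubated 24 h at 37 °C, 5% CO2. The single 10 µM dose (DMSO stock) was added, then incubated 48 h. Cells were TCA-fixed and stained with 0.4% SRB, read at 515 nm, and growth % calculated against time-zero and control plates.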
# [8] = test system: SK-MEL-5; assay: Cytotoxicity against human SK-MEL-5 cells assessed as cell growth at 10 uM after 48 hrs by sulforhodamine B assay; settings: SK-MEL-5, 48 h, read-out: Activity
# [9] = test system: K562; assay: Cytotoxicity against human K562 cells assessed as cell growth at 0.001 uM after 48 hrs by sulforhodamine B assay; settings: K562, 48 h, read-out: Activity
# [10] = test system: TK-10; assay: Cytotoxicity against human TK10 cells assessed as cell growth at 100 nM after 48 hrs by sulforhodamine B assay; settings: TK-10, 48 h, read-out: Activity
# [11] = test system: NCI-H23; assay: Cytotoxicity against human NCI-H23 cells assessed as cell growth at 10 uM after 48 hrs by sulforhodamine B assay; settings: NCI-H23, 48 h, read-out: Activity
# [12] = test system: BT-549; assay: Growth inhibition of human BT549 cells after 48 hrs by sulforhodamine B assay; settings: BT-549, 48 h; for CC50: read-out: LC50 (the source's name); in short: as §2
# [13] = test system: NCI-H322M; assay: Cytotoxicity against human NCI-H322M cells assessed as cell growth at 10 uM; settings: read-out: Activity; in short: as §4
# [14] = test system: MDA-MB-468; assay: Cytotoxicity against human MDA-MB-468 cells assessed as cell growth at 10 uM; settings: read-out: Activity; in short: as §4
# [15] = test system: SW-620; assay: Cytotoxicity against human SW620 cells assessed as cell growth at 0.001 uM after 48 hrs by sulforhodamine B assay; settings: SW-620, 48 h, read-out: Activity
# [16] = test system: T47D; assay: Cytotoxicity against human T47D cells assessed as cell growth at 1 uM after 48 hrs by sulforhodamine B assay; settings: read-out: Activity
# [17] = test system: NCI-H522; assay: Growth inhibition of human NCI-H522 cells after 48 hrs by sulforhodamine B assay; settings: NCI-H522, 48 h; for CC50: read-out: LC50 (the source's name); in short: as §1
# [18] = test system: HT-29; assay: Cytotoxicity against human HT-29 cells assessed as cell growth at 0.001 uM after 48 hrs by sulforhodamine B assay; settings: HT-29, 48 h, read-out: Activity
# [19] = test system: COLO 205; assay: Cytotoxicity against human COLO205 cells assessed as cell growth at 0.001 uM after 48 hrs by sulforhodamine B assay; settings: COLO 205, 48 h, read-out: Activity; in short: as §3
# [20] = test system: LOX IMVI; assay: Growth inhibition of human LOXIMVI cells after 48 hrs by sulforhodamine B assay; settings: for CC50: read-out: LC50 (the source's name); in short: as §1
# [21] = test system: A498; assay: Cytotoxicity against human A498 cells assessed as cell growth at 100 nM after 48 hrs by sulforhodamine B assay; settings: A498, 48 h, read-out: Activity; in short: as §3
# [22] = test system: UACC-62; assay: Cytotoxicity against human UACC62 cells assessed as cell growth at 100 nM after 48 hrs by sulforhodamine B assay; settings: UACC-62, 48 h, read-out: Activity
# [23] = Cytotoxicity against human […] cells assessed as cell growth at 0.001 uM after 48 hrs by sulforhodamine B assay; settings: read-out: Activity
# [24] = test system: MDA-MB-468; assay: Cytotoxicity against human MDA-MB-468 cells assessed as cell growth at 1 uM after 48 hrs by sulforhodamine B assay; settings: MDA-MB-468, 48 h, read-out: Activity
# [25] = test system: SK-OV-3; assay: Cytotoxicity against human SKOV3 cells assessed as cell growth at 10 uM after 48 hrs by sulforhodamine B assay; settings: SK-OV-3, 48 h, read-out: Activity
# [26] = test system: EKVX; assay: Cytotoxicity against human EKVX cells assessed as cell growth at 0.001 uM after 48 hrs by sulforhodamine B assay; settings: read-out: Activity
# [27] = test system: SR; assay: Cytotoxicity against human SR cells assessed as cell growth at 10 uM; settings: read-out: Activity; in short: as §4
# [28] = test system: PC-3; assay: Cytotoxicity against human PC3 cells assessed as cell growth at 0.001 uM after 48 hrs by sulforhodamine B assay; settings: PC-3, 48 h, read-out: Activity
# [29] = test system: A549; assay: Cytotoxicity against human A549 cells assessed as cell growth at 0.001 uM after 48 hrs by sulforhodamine B assay; settings: A549, 48 h, read-out: Activity; in short: as §3
# [30] = test system: MCF7; assay: Cytotoxicity against human MCF7 cells assessed as cell growth at 0.01 uM after 48 hrs by sulforhodamine B assay; settings: MCF7, 48 h, read-out: Activity
smiles,measurement,setting,value
COc1cc(C)cc(-c2c(-c3ccnc(-c4ccc(N(C)C)cc4)c3)cnn2CC#N)c1,GI50,[1],60.8 nM
same,TGI,[1],40.9 µM
same,CC50,[1],> 100 µM
same,GI50,[2],68 nM
same,LC50 (concentration giving 50% net cell kill),[2],> 100 µM
same,TGI,[2],> 100 µM
same,GI50,[3],276 nM
same,TGI,[3],> 100 µM
same,CC50,[3],> 100 µM
same,growth at 10 µM,[4],8%
same,growth at 1 µM,[5],18%
same,growth at 1 µM,[6],29%
same,growth at 10 µM,[7],25.4%
same,growth at 10 µM,[8],-39%
same,growth at 0.001 µM,[9],104%
same,growth at 0.1 µM,[10],44%
same,growth at 10 µM,[11],17%
same,GI50,[12],75.1 nM
same,TGI,[12],0.514 µM
same,CC50,[12],> 100 µM
same,growth at 10 µM,[13],58.9%
same,growth at 10 µM,[14],-23.1%
same,growth at 0.001 µM,[15],105%
same,growth at 1 µM,[16],19%
same,GI50,[17],27 nM
same,TGI,[17],84.6 nM
same,CC50,[17],3.22 µM
same,growth at 0.001 µM,[18],94%
same,growth at 0.001 µM,[19],98%
same,GI50,[20],66.8 nM
same,TGI,[20],> 100 µM
same,CC50,[20],> 100 µM
same,growth at 0.1 µM,[21],10%
same,growth at 0.1 µM,[22],37%
same,growth at 0.001 µM,[23],100%
same,growth at 1 µM,[24],-57%
same,growth at 10 µM,[25],26%
same,growth at 0.001 µM,[26],97%
same,growth at 10 µM,[27],-6.91%
same,growth at 0.001 µM,[28],101%
same,growth at 0.001 µM,[29],95%
same,growth at 0.01 µM,[30],56%
Cc1cc(O)cc(-c2nn(CC#N)cc2-c2ccnc(-c3ccc(N(C)C)cc3)c2)c1,GI50,[1],3910 nM
same,TGI,[1],24.8 µM
same,CC50,[1],> 100 µM
same,GI50,[2],3730 nM
same,LC50 (concentration giving 50% net cell kill),[2],> 100 µM
same,TGI,[2],23.7 µM
same,GI50,[3],4480 nM
same,TGI,[3],24.8 µM
same,CC50,[3],> 100 µM
same,growth at 10 µM,[4],7%
same,growth at 1 µM,[5],-15%
same,growth at 1 µM,[6],31%
same,growth at 10 µM,[7],45%
same,growth at 10 µM,[8],-93%
same,growth at 0.001 µM,[9],100%
same,growth at 0.1 µM,[10],125%
same,growth at 10 µM,[11],-37%
same,GI50,[12],2770 nM
same,TGI,[12],12.1 µM
same,CC50,[12],> 100 µM
same,growth at 10 µM,[13],94.1%
same,growth at 10 µM,[14],-13.9%
same,growth at 0.001 µM,[15],99%
same,growth at 1 µM,[16],5%
same,GI50,[17],1930 nM
same,TGI,[17],7140 nM
same,CC50,[17],68.1 µM
same,growth at 0.001 µM,[18],101%
same,growth at 0.001 µM,[19],109%
same,GI50,[20],5130 nM
same,TGI,[20],17.8 µM
same,CC50,[20],47.7 µM
same,growth at 0.1 µM,[21],92%
same,growth at 0.1 µM,[22],87%
same,growth at 0.001 µM,[23],96%
same,growth at 1 µM,[24],-50%
same,growth at 10 µM,[25],-38%
same,growth at 0.001 µM,[26],96%
same,growth at 10 µM,[27],20.5%
same,growth at 0.001 µM,[28],105%
same,growth at 0.001 µM,[29],104%
same,growth at 0.01 µM,[30],89%
COc1cc(C)cc(-c2nn(CC#N)cc2-c2ccnc(-c3ccc(N(C)C)cc3)c2)c1,GI50,[1],402 nM
same,TGI,[1],30.1 µM
same,CC50,[1],> 100 µM
same,GI50,[2],499 nM
same,LC50 (concentration giving 50% net cell kill),[2],> 100 µM
same,TGI,[2],12.4 µM
same,GI50,[3],514 nM
same,TGI,[3],> 100 µM
same,CC50,[3],> 100 µM
same,growth at 10 µM,[4],10%
same,growth at 1 µM,[5],-13%
same,growth at 1 µM,[6],48%
same,growth at 10 µM,[7],12%
same,growth at 10 µM,[8],-66%
same,growth at 0.001 µM,[9],66%
same,growth at 0.1 µM,[10],50%
same,growth at 10 µM,[11],5%
same,GI50,[12],1620 nM
same,TGI,[12],7.33 µM
same,CC50,[12],> 100 µM
same,growth at 10 µM,[13],41.1%
same,growth at 10 µM,[14],-48.4%
same,growth at 0.001 µM,[15],98%
same,growth at 1 µM,[16],10%
same,GI50,[17],196 nM
same,TGI,[17],492 nM
same,CC50,[17],3.24 µM
same,growth at 0.001 µM,[18],103%
same,growth at 0.001 µM,[19],107%
same,GI50,[20],681 nM
same,TGI,[20],14.8 µM
same,CC50,[20],> 100 µM
same,growth at 0.1 µM,[21],-8%
same,growth at 0.1 µM,[22],18%
same,growth at 0.001 µM,[23],104%
same,growth at 1 µM,[24],-55%
same,growth at 10 µM,[25],-40%
same,growth at 0.001 µM,[26],91%
same,growth at 10 µM,[27],9.06%
same,growth at 0.001 µM,[28],97%
same,growth at 0.001 µM,[29],97%
same,growth at 0.01 µM,[30],38%
